PMC7286531 (Organic & biomolecular chemistry, 2020)

Experiments:
[1] = tested on: STAT3 phosphorylated on tyrosine 705 (pSTAT3); test: G-CSF-induced intracellular STAT3 phosphorylation assay in AML cell lines; assay type: cell-based, human; details: Kasumi-1 / Kasumi cells
Procedure, shortened: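 Kasumi-1 human AML cells (also other AML lines) were exposed to a concentration series of test compound and stimulated with G-CSF to induce STAT3 phosphorylation. Cells were then lysed, and STAT3 phosphorylated on Tyr705 was quantified with a fluorescent anti-pSTAT3 antibody. IC50 was taken from the concentration series; mean ±SD, n = 3.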

[2] = Stability in aqueous buffer under air; assay type: physicochemical; details: C188–9: within 4 hours

COc1ccc(S(=O)(=O)Nc2cc(-c3c(O)ccc4ccccc34)c(O)c3ccccc23)cc1 [C188–9]
inhibition of G-CSF-induced STAT3 phosphorylation, result in words [1]: exceptionally resistant
stability in aqueous buffer in air, result in words [2]: Significant decomposition
